# Shown are actives, neighbours in structure and some others; about 1.7% of the full set was active somewhere.
# IDE inh: inhibits human insulin-degrading enzyme in HEK cells; P14735; FAbetaB cleavage, fluorescence polarization; inhibition, % at 5.59 µM; actives 0.41% (n = 320,000); AID 434962;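 active = percent inhibition above the average of all tested compounds plus 3 SD, set per screening campaign, cut at about 16% in these data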;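 also: IDE supplied by intact live HEK cells; FP after avidin binding of uncleaved biotin substrate so inhibition keeps polarization high; 0% = DMSO wells and 100% = 60 µM reference IDE inhibitor Ii1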
# IDE act: IDE (human) activation, cell-based. P14735. HEK cells, FAbeta-B cleavage, fluorescence polarization; 0% vehicle, 100% cell-free pure enzyme wells. activation, % at 5.96 µM. actives 0.073% (n = 340,000). AID 493087;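 active = activation above the mean of all tested compounds plus 3 SD, set per screening campaign, cut at about 17% in these data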
# CSN deneddyl inh: inhibitors of human CSN-mediated cullin deneddylation | Q92905 | Purified CSN, SCF-Nedd8-OG deneddylation, fluorescence polarization | inhibition, % at 12.5 µM | actives 0.38% (n = 360,000) | AID 651999;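 active = pattern-corrected inhibition above about 35%, with an unprinted fluorescence ratio check between 0.5 and 1.5, limit read from the data, passing the limit was not always enough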;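 also: 0% = enzyme with substrate and 100% = substrate without enzyme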
#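 Detection – fluorescence polarization · System – HEK293T-derived human Csn5 enzyme · Controls – substrate-only high control, full reaction low control · Timing – 90 min, room temperature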
# TPT1 inhibitor: blocks Candida albicans tRNA 2'-phosphotransferase | AID 1962 | actives 0.81% (n = 300,000) | inhibition, % at 5 µM | recombinant caTPT1, FP RNA substrate dephosphorylation;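 active = inhibition above the mean of all tested compounds plus 3 SD, set per screening campaign, cut at about 24% in these data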;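 also: plate controls were DMSO alone for no effect and ferristatin control at 100 nM for full effect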
# HNF4A DNA FP: change in binding of human HNF4 alpha to DNA. activity change, % at 10 µM. P41235. actives 0.3% (n = 360,000). HNF4a-FITC DNA binding, fluorescence polarization, 1 h; in the data active = activity change above about 30%, passing the limit was not always enough
# Rpn11 block: blocks the human proteasome subunit Rpn11 | inhibition, % at 20 µM | O00487 | actives 0.59% (n = 360,000) | human 26S proteasome, Ub4-pepOG fluorescence polarization; 20S core pre-blocked with epoxomicin;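 active = inhibition at 20 µM, scaled to each plate's controls, above about 33%, limit read from the data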
# Target sequence (O00487 whole entry, looked up): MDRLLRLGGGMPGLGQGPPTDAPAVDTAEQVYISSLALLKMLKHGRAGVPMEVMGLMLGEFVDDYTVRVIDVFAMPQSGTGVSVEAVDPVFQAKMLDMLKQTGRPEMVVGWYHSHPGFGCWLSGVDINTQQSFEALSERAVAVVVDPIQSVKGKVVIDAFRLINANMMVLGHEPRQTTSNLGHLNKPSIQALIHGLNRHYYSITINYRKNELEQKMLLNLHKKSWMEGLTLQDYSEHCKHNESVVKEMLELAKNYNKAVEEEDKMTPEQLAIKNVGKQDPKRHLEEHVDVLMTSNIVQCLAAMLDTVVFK
# TPT1 inh confirm: TPT1 (C. albicans) inhibition, confirmation; shares compounds with TPT1 inhibitor; recombinant caTPT1, fluorescence polarization, RNase T1 coupled; inhibition, % at 5 µM; actives 74% (n = 2,400); AID 2149;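 active = inhibition above the primary screen limit, the mean inhibition of all tested compounds plus 3 SD, cut at about 25% in these data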
# RNase T1 counter: counter-screen for TPT1 inhibitors: inhibitors of Aspergillus oryzae RNase T1; shares compounds with TPT1 inhibitor; RNase T1 cleavage, fluorescence polarization, 1536-well; inhibition, % at 5 µM; actives 83% (n = 2,400);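 active = inhibition above the solvent-only control well mean plus 3 SD, limit set per screening run, cut at about 23% in these data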;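 also: plate controls were DMSO wells with enzyme for no effect and wells without RNase T1 for full effect; inhibitors block cleavage so intact labeled substrate keeps polarization high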
# Target sequence (P00651 whole entry, looked up): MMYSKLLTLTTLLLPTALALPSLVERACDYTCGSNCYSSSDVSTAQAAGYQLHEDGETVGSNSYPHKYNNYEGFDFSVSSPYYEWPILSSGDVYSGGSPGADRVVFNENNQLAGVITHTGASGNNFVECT
# * marks the source's active call; other numbers are inactive results; nt = not tested or not shown.
SMILES,IDE inh,IDE act,CSN deneddyl inh,TPT1 inhibitor,HNF4A DNA FP,Rpn11 block,TPT1 inh confirm,RNase T1 counter
CCOC(=O)/C=c1\s/c(=C\c2ccccc2C)c(=O)n1CC(=O)NCc1ccc2c(c1)OCO2,0,1,10,41*,11,36,30*,43*
CC(NS(=O)(=O)c1ccc([N+](=O)[O-])cc1)C(c1cccs1)N1CCOCC1 (stereo not given),0,0,-3,36*,0,1,6,11
Cc1csc(SCC(=O)Nc2cc(S(=O)(=O)N3CCCC3)ccc2Cl)n1,-2,-4,2,3,-1,3,nt,nt
CCOC(=O)C1=C(O)/C(=C\c2ccc(O)c(OCC)c2)N=C1C,1,0,11,3,-2,21,nt,nt
CC(C)(C)C(=O)Nc1cc(NC(=O)C(C)(C)C)cc(C(=O)Nc2c[nH]c(=O)[nH]c2=O)c1,2,nt,-2,-2,0,-1,nt,nt
O=c1c[n+]([O-])c2ccccc2n1OCc1ccccn1,2,0,7,26*,-6,5,9,13
COc1ccc(-c2csc3ncnc(N4CCN(S(=O)(=O)c5ccc(C(C)=O)cc5)CC4)c23)cc1,8,0,-1,-3,3,16,nt,nt
CCN(CC)c1ccc2cc(S(=O)(=O)c3ccc(C)cc3)c(=O)oc2c1,0,-13,-2,70*,50*,-154,72*,81*
COc1ccc(C(C#N)=Cc2ccccc2OC)cc1,nt,nt,2,nt,0,-3,nt,nt
CCN1C(=S)SC(=O)C1=C1C=C(C)OC(C)=C1,1,-4,-18,4,-15,nt,nt,nt
O=C(Cc1ccccc1)Nc1ccc(N2CCCC2)cc1,-3,7,11,36*,8,13,19,26*
Cc1cc(OC(C)C(=O)N2CCN(c3ccccc3)CC2)c2c(C)c(C)c(=O)oc2c1 (stereo not given),6,3,7,29*,3,-5,1,3
COc1ccc(C(=O)c2c(N)sc3c2CCN(C)C3)cc1,1,4,3,42*,-13,1,40*,48*
CC(C)C[C@@H](CN1CCC[C@H]1CN1C(=O)C(=O)NC[C@@H]1Cc1ccccc1)N1C[C@H](Cc2ccccc2)N(CC2CCCCCC2)C(=O)C1=O,nt,nt,11,nt,-3,nt,nt,nt
CCCS(=O)(=O)c1nc(S(=O)(=O)c2ccc(C)cc2)c(NCCCN2CCCC2=O)s1,10,4,4,-3,4,-3,nt,nt
O=C(c1cc([N+](=O)[O-])ccc1N1CCOCC1)N1CCCCC1,-4,1,4,-3,6,7,nt,nt
CCOC(=O)c1c(NC(=O)COC(=O)c2ccc(O)cc2)sc(C(=O)N(C)C)c1C,0,0,-4,-1,2,9,nt,nt
COc1ccc(/C=N\Nc2ccccn2)c(OC)c1,nt,3,2,nt,4,-7,nt,nt
Cc1ccc(-c2nc3ccccc3[nH]2)cc1NC(=O)c1ccc2c(c1)OCO2,-1,-2,2,2,3,3,nt,nt
O=C(c1ccco1)[C@@H]1[C@@H]2C(=O)N(c3ccc(F)cc3)C(=O)[C@@H]2[C@H]2C=Cc3ccccc3N21,8,2,6,30*,18,14,21,31*
Cc1cccc(OCC(=O)NNC(=O)CSc2ncc(C#N)c(N)n2)c1,1,6,3,1,5,-6,nt,nt
Cc1cc(C)c2nc(N3CCN(C(=O)c4ccco4)CC3)sc2c1,10,-7,1,-2,1,-10,nt,nt
CCc1ccccc1NC(=O)CNC(=O)c1cccc(S(=O)(=O)N2CCN(Cc3ccccc3)CC2)c1,4,2,0,-1,-1,-15,nt,nt
CCN(CC)CC(=O)Nc1nc(-c2ccc(Cl)cc2)cs1,0,3,1,41*,3,-2,0,4
Cc1cccc(NC(=O)c2sc3nc4c(c(-c5cccs5)c3c2N)CN(C)CC4)c1,10,-9,-7,38*,18,27,28*,35*
SMILES,IDE inh,IDE act,CSN deneddyl inh,TPT1 inhibitor,HNF4A DNA FP,Rpn11 block,TPT1 inh confirm,RNase T1 counter
Cc1ccccc1S(=O)(=O)NC(=O)C1(C)CCN1C(=O)c1ccccc1CCc1ccccc1 (stereo not given),nt,nt,1,nt,-5,0,nt,nt
CCOc1cc(/C=C2\SC(=S)N(N3CCOCC3)C2=O)ccc1O,7,-4,-4,4,2,2,nt,nt
COc1c(Cl)cc(Cl)cc1/C=C/C(=O)c1ccc(NC(=O)c2cccs2)cc1,15,0,3,4,4,12,nt,nt
O=C(CNC(=O)c1cc(-c2ccccc2)nn1-c1ccccc1)Nc1ccccc1Br,nt,4,1,nt,7,-1,nt,nt
CCOc1ccc(CCNC(=O)CS(=O)Cc2nc(-c3ccc(OC)cc3)oc2C)cc1OCC (stereo not given),2,5,0,-2,1,0,nt,nt
CCOn1c(=O)c[n+]([O-])c2ccccc21,2,-1,13,9,3,20,nt,nt
CC(C)(C)NC(=S)N/N=C\c1ccc(-c2ccc([N+](=O)[O-])cc2)o1,2,nt,0,92*,64*,nt,98*,103*
CN(C)CCC1CCN(c2cc(C#N)c(C#N)cc2[N+](=O)[O-])CC1,5,0,0,119*,1,-8,2,7
O=[N+]([O-])c1ccc(/C=N/n2c(CO)nc3ccccc32)s1,5,6,0,-5,-9,-12,nt,nt
COc1ccc(CCNC(=O)c2ccc3c(c2)NC(=O)C(CSCc2cc(C)ccc2C)N3)cc1OC (stereo not given),6,nt,nt,129*,nt,nt,124*,122*
COc1ccc(NC(=O)CSc2nc3nc(C)cc(C)c3c(=O)[nH]2)cc1,-7,-2,0,25*,-6,2,6,8
CC1=NOC(=O)/C1=C/c1ccc(N(C)C)cc1,6,nt,nt,78*,nt,nt,97*,114*
Cc1ccc2c(CSc3nc4ccccc4c(=O)n3CCCO)cc(=O)oc2c1C,1,-2,4,32*,3,6,5,9
Cn1cccc1/C=C1\SC(=S)N(NC(=O)c2ccccc2Cl)C1=O,4,-5,44*,87*,69*,nt,88*,106*
CCCc1cc(C(=O)Cc2ccc(C(=O)OCC)o2)c(O)cc1O,0,-6,8,24*,17,27,20,30*
CCOC(=O)/C=c1\s/c(=C\c2c(OCC)ccc3ccccc23)c(=O)n1CC(=O)NCC1CCCO1 (stereo not given),1,4,9,25*,15,nt,19,32*
CCCCc1nc2ccccc2c(N)c1CCC (tested in a mixture with another compound),0,1,-4,40*,-2,-16,4,5
